Measurements published in ChEMBL document CHEMBL1123087, “Synthesis and antimetastatic properties of stereoisomeric tricyclic bis(dioxopiperazines) in the Lewis lung carcinoma model” (1985).

Experiments:
Type in all cases: functional
Mus musculus [1] = species on record: Mus musculus; assay: Autopsy data was evaluated as average number of metastasis in >2 mm
Outline: (§1)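 BDF1 female mice (19–21 g); Lewis lung carcinoma, 10⁶ cells implanted im in the leg on day 0, and the tumor-bearing leg amputated on day 8. Dosing after amputation was 160 mg/kg ip from day 8, Q2Dx4, given as a saline suspension. Survival was tracked to day 40. Mice dying and those killed on day 40 were autopsied for body weight, lung weight and metastasis counts (<2 mm, >2 mm). Survival was reported as median survival time and %ILS, with ≥25% ILS counted as active.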

Mus musculus [2] = species on record: Mus musculus; assay: Autopsy data was evaluated as average body weight/g; outline: as §1
Mus musculus [3] = assay: Effect on postoperative lewis lung carcinoma model, was evaluated as increase in life span on BDF1 female mice, administered intraperitoneally; outline: as §1
Mus musculus [4] = species on record: Mus musculus; assay: Autopsy data was evaluated as average lung weight, mg; outline: as §1
Mus musculus [5] = species on record: Mus musculus; assay: Autopsy data was evaluated as average number of metastasis in <2 mm; outline: as §1
Mus musculus [6] = assay: Effect on postoperative lewis lung carcinoma model, was evaluated as […] on BDF1 female mice, administered intraperitoneally; set-up: unit not given beside the values; outline: as §1

| Compound | Average No. of metastasis (Mus musculus [1]) | Average body weight (Mus musculus [2]) | Increase in life span (Mus musculus [3]) | Average lung weight (Mus musculus [4]) | Average No. of metastasis (Mus musculus [5]) | MST (Mus musculus [6]) |
| --- | --- | --- | --- | --- | --- | --- |
| O=C1CN2C[C@@H]3C(=O)N(CN4CCOCC4)C(=O)CN3C[C@@H]2C(=O)N1CN1CCOCC1 | 6 | 19.2 g | >48% | 358 mg | 0 | >40 |
| O=C1CN2C[C@H]3C(=O)NC(=O)CN3C[C@@H]2C(=O)N1 | 48 | 16.9 g | 4% | 853 mg | 0 | 28 |
| O=C1CN2C[C@H]3C(=O)N(CN4CCOCC4)C(=O)CN3C[C@@H]2C(=O)N1CN1CCOCC1 | 38 | 18.9 g | <0% | 700 mg | 0 | 26 |
| O=C1CN2C[C@@H]3C(=O)NC(=O)CN3C[C@@H]2C(=O)N1 | 22 | 19.3 g | 4% | 640 mg | 0 | 28 |
